Results on 20 molecules are retold here after ChEMBL document CHEMBL1136810, “Design and synthesis of plasmepsin I and plasmepsin II inhibitors with activity in Plasmodium falciparum-infected cultured human erythrocytes” (J Med Chem, 2003).

One assay deals with Plasmepsin II (Plasmodium falciparum, UniProt P46925). Put plainly: Binding affinity for Plasmodium falciparum plasmepsin-2. In short, it runs like this: (§1)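 Fluorogenic protease assay in 100 mM sodium acetate pH 4.5 with 10% glycerol and 0.01% Tween 20. Pro-Plm II at 3 nM had its pro-sequence removed by 40 min preincubation at room temperature. Plm I was matched to similar activity. Pro-cathepsin D at 50 ng/mL was activated 20 min at 37 °C. Inhibitors in DMSO (1% final) were added before 3 μM DABCYL/EDANS peptide substrate. Fluorescence rise was read over 10 min. IC50 came from a competitive-isotherm fit and was converted to Ki using Km.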
Sequence of Plasmepsin II (P46925 whole entry): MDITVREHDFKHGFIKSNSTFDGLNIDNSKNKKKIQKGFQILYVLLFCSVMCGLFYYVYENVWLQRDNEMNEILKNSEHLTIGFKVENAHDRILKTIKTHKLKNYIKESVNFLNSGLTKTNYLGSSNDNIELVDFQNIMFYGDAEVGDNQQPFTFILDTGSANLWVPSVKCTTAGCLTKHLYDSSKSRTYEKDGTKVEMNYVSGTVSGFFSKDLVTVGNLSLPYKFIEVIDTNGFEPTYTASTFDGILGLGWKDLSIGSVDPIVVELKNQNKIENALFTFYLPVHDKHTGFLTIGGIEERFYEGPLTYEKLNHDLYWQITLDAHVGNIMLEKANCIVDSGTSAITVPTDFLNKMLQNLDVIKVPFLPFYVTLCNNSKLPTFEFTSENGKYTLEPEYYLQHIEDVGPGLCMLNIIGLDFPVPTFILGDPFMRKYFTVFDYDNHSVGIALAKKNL

A further assay deals with Plasmepsin I (Plasmodium falciparum, UniProt P39898). Put plainly: Binding affinity for Plasmodium falciparum plasmepsin-1. A digest of the protocol:
as §1

The next assay concerns the target Cathepsin D (Homo sapiens, UniProt P07339). Put plainly: In vitro binding affinity for human cathepsin D. A digest of the protocol:
as §1

Assay [1] deals with Plasmodium falciparum. Put plainly: Effective dose against Plasmodium falciparum in red blood cells. It counts as functional. The conditions noted are these: read-out: ED50 (the source's name).
The test system of another assay is Caco-2. Put plainly: Permeability in Caco-2 cells was determined. It counts as functional, cell-based. The conditions noted are these: Homo sapiens.
In assay [2] the test system is Plasmodium falciparum. Put plainly: Percent inhibition of Plasmodium falciparum in erythrocytes at 5 uM. It counts as functional.
The test system of assay [3] is Plasmodium falciparum. The assay can be described thus: Percent inhibition of Plasmodium falciparum in red blood cells at 5 uM. It counts as functional.
For assay [4], the system named is Plasmodium falciparum. Put plainly: Percent inhibition against Plasmodium falciparum infected red blood cells at 5 uM. It counts as functional.

Sequence of Plasmepsin I (P39898 whole entry): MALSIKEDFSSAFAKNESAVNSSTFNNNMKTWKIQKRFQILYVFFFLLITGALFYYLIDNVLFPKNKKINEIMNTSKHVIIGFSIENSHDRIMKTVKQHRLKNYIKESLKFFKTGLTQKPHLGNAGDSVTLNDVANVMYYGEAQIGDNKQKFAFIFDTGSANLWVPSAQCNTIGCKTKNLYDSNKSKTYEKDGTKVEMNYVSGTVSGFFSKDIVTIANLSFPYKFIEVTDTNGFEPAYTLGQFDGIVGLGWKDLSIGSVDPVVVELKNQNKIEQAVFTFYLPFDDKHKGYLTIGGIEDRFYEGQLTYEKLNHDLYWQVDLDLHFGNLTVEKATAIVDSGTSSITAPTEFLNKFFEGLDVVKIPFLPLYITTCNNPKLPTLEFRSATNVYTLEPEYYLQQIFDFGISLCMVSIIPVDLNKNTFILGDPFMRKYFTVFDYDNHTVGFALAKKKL
Sequence of Cathepsin D (P07339 65-162 limits assumed): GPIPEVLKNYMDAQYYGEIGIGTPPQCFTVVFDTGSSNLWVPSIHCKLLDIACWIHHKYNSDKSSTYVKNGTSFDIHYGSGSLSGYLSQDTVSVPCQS
Sequence of Cathepsin D (P07339 169-412 limits assumed): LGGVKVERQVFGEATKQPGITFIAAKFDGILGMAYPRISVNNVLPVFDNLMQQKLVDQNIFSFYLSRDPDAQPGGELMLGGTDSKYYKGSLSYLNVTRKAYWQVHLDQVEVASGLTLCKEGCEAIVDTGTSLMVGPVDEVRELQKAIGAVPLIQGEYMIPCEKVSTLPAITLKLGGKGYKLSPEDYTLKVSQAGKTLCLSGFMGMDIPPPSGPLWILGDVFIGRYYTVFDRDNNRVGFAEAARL

For orientation: Ki means the equilibrium dissociation constant of an inhibitor or competing ligand from its target. For `COc1ccccc1-c1ccc(C[C@H](NC[C@H](O)[C@H](Cc2ccccc2)NC(=O)[C@@H](NC(=O)c2ccccn2)C(C)C)C(N)=O)cc1`, the Ki stood at 379 nM on Plasmepsin II and 437 nM on Plasmepsin I.

In turn, `CC(C)C[C@H](NC(=O)[C@H](C)NC(=O)C[C@H](O)[C@H](Cc1ccccc1)NC(=O)[C@@H](NC(=O)c1ccccn1)C(C)C)C(N)=O` registered a Ki on Plasmepsin II of 0.56 nM. In other words, the sub-nanomolar range.

In the case of `CC(C)[C@H](NC(=O)c1ccccn1)C(=O)N[C@@H](Cc1ccccc1)[C@@H](O)CN[C@@H](Cc1cccc(-c2ccccc2)c1)C(N)=O`, the Ki at Cathepsin D turned out to be 1600 nM; at Plasmepsin II, 579 nM; at Plasmepsin I, 1000 nM.

Regarding `CC(C)[C@H](NC(=O)c1ccccn1)C(=O)N[C@@H](Cc1ccccc1)[C@@H](O)CN[C@H](Cc1ccccc1)C(N)=O`, the inhibitory constant (Ki) at Cathepsin D is more than 2000 nM.

For the molecule `Cc1ccc(-c2ccc(C[C@H](NC[C@H](O)[C@H](Cc3ccccc3)NC(=O)[C@@H](NC(=O)c3ccccn3)C(C)C)C(N)=O)cc2)cc1`, the results for the Ki on Plasmepsin II and on Plasmepsin I were 121 nM and 115 nM, respectively. Moreover, in the assay with Plasmodium falciparum [1], the EC50 turned out to be 1600 nM.

As for `CC(C)[C@H](NC(=O)c1ccccn1)C(=O)N[C@@H](Cc1ccccc1)[C@@H](O)CN1C(=O)NC(=O)[C@@H]1Cc1ccc(-c2ccccc2)cc1`, the Ki on Cathepsin D is more than 2000 nM; on Plasmepsin II, 928 nM; at Plasmepsin I, 2050 nM.

With `CC(C)[C@H](NC(=O)c1ccccn1)C(=O)N[C@@H](Cc1ccccc1)[C@@H](O)CN[C@@H](Cc1cccc(OS(=O)(=O)C(F)(F)F)c1)C(N)=O`, the Ki is 1700 nM on Cathepsin D, more than 2000 nM on Plasmepsin II and 469 nM on Plasmepsin I.

`CC(C)[C@H](NC(=O)c1ccccn1)C(=O)N[C@@H](Cc1ccccc1)[C@@H](O)CN[C@@H](Cc1ccccc1)C(N)=O` returned a Ki at Cathepsin D of more than 2800 nM.

Take `CC(C)[C@H](NC(=O)c1ccccn1)C(=O)N[C@@H](Cc1ccccc1)[C@@H](O)CN[C@@H](C)C(N)=O`: the Ki at Cathepsin D, at Plasmepsin II and on Plasmepsin I was more than 2000 nM in each case.

As to `CC(C)[C@H](NC(=O)c1ccccn1)C(=O)N[C@@H](Cc1ccccc1)[C@@H](O)CN[C@H](C(N)=O)c1ccccc1`, the Ki on Cathepsin D, on Plasmepsin II and at Plasmepsin I was more than 2000 nM each time.

In the case of `CCCCNC(=O)C[C@H](O)[C@H](CC(C)C)NC(=O)[C@@H](NC(=O)Cc1ccc2ccccc2c1)C(C)CC` (stereo partly drawn), the values for the Ki at Cathepsin D and at Plasmepsin II were 320 nM and 50 nM, respectively.

As for `CC(C)C[C@H](NC[C@H](O)[C@H](Cc1ccccc1)NC(=O)c1ccccn1)C(N)=O`, the inhibition constant Ki at Cathepsin D, at Plasmepsin II and on Plasmepsin I was more than 2000 nM each time.

In general, Papp refers to the rate of passage across a membrane or cell layer, normalised by area and donor concentration. Consider `CC(C)[C@H](NC(=O)c1ccccn1)C(=O)N[C@@H](Cc1ccccc1)[C@@H](O)CN[C@@H](Cc1ccc(-c2ccccc2)cc1)C(N)=O`, for which the figures for the Ki at Cathepsin D, on Plasmepsin II and at Plasmepsin I were more than 2000 nM, 117 nM and 68 nM, respectively. The molecule further displayed a Papp in the assay with Caco-2 of 10.3 ×10⁻⁶ cm/s.

`CC(C)[C@H](NC(=O)c1ccccn1)C(=O)N[C@@H](Cc1ccccc1)[C@@H](O)CN1C(=O)NC(=O)[C@@H]1Cc1ccc(Br)cc1`: the results for the Ki at Cathepsin D, at Plasmepsin II and at Plasmepsin I were more than 2000 nM, 1900 nM and more than 2000 nM, respectively.

`COc1ccccc1-c1cccc(C[C@H](NC[C@H](O)[C@H](Cc2ccccc2)NC(=O)[C@@H](NC(=O)c2ccccn2)C(C)C)C(N)=O)c1`: the Ki on Cathepsin D was more than 2000 nM; on Plasmepsin II it was 1430 nM; on Plasmepsin I it was 1300 nM.

On Cathepsin D, `CC(C)C[C@H](NC[C@H](O)[C@H](Cc1ccccc1)NC(=O)[C@@H](NC(=O)c1ccccn1)C(C)C)C(N)=O` yielded a Ki of more than 2800 nM.

By inhibition is commonly meant the share of the control response that was lost under treatment. Read a low inhibition as a weak effect. As for `CC(C)[C@H](NC(=O)c1ccccn1)C(=O)N[C@@H](Cc1ccccc1)[C@@H](O)CN[C@@H](Cc1ccc(-c2cccc(N)c2)cc1)C(N)=O`, the inhibition constant (Ki) turned out to be 150 nM on Plasmepsin II and 63 nM at Plasmepsin I. Further, the inhibition at 5 µM with Plasmodium falciparum [2] was 77%.

Take `CC(C)[C@H](NC(=O)c1ccccn1)C(=O)N[C@@H](Cc1ccccc1)[C@@H](O)CN[C@@H](Cc1cccc(-c2cccc(N)c2)c1)C(N)=O`: the Ki was more than 2000 nM on Cathepsin D, 129 nM on Plasmepsin II and 530 nM at Plasmepsin I. The same molecule returned an inhibition at 5 µM with Plasmodium falciparum [3] of 69%.

Turning to `CC(C)[C@H](NC(=O)c1ccccn1)C(=O)N[C@@H](Cc1ccccc1)[C@@H](O)CN[C@@H](Cc1ccc(Br)cc1)C(N)=O`, the Ki on Cathepsin D was more than 2000 nM; at Plasmepsin II it was 540 nM; on Plasmepsin I, 98 nM. This molecule gave an inhibition at 5 µM with Plasmodium falciparum [4] of 35%.

For `Cc1ccc(-c2cccc(C[C@H](NC[C@H](O)[C@H](Cc3ccccc3)NC(=O)[C@@H](NC(=O)c3ccccn3)C(C)C)C(N)=O)c2)cc1`, the Ki on Cathepsin D was determined as 1900 nM; at Plasmepsin II it was 930 nM; on Plasmepsin I it was 1100 nM.
